From ChEMBL document CHEMBL1764958, “Synthesis and biological evaluation of 3,7-diazabicyclo[4.3.0]nonan-8-ones as potential nootropic and analgesic drugs” (2011)
Active and inactive are the calls of the source. The calls are words filed in the database; no cut-off is given here.

Tests used:
[1] = system: Mus musculus; assay: Antiamnesic activity in ip dosed mouse assessed as reversal of scopolamine-induced amnesia after 20 mins by passive-avoidance test; assay type: functional; settings: for minimal effective dose: Mus musculus, ip, 20 min, read-out: MED
[2] = system: Rattus norvegicus; assay: Antihyperalgesic activity in rat assessed as reversal of oxaliplatin-induced mechanical hyperalgesia at 10 mg.kg, ip by paw pressure test; assay type: functional, organism-based
In short: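 Rats received oxaliplatin 2.4 mg/kg ip on 5 consecutive days each week, for 15 injections totalling 36 mg/kg. Mechanical hyperalgesia was then measured by the paw-pressure test after a single ip dose of 10 mg/kg. Pregabalin 30 mg/kg po served as reference.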

[3] = organism: Mus musculus; assay: Antihyperalgesic activity against thermal hyperalgesia in saline treated mouse diabetic neuropathy model assessed as licking latency time after 30 mins by hot plate test (reference value: 18 +/- 1.5 sec)
[4] = organism: Mus musculus; assay: Antihyperalgesic activity against thermal hyperalgesia in saline treated mouse diabetic neuropathy model assessed as licking latency time after 15 mins by hot plate test (reference value: 18.1 +/- 1.1 sec)
[5] = organism: Mus musculus; assay: Antihyperalgesic activity against thermal hyperalgesia in saline treated mouse diabetic neuropathy model assessed as licking latency time after 45 mins by hot plate test (reference value: 17.8 +/- 1.5 sec)
[6] = organism: Mus musculus; assay: Antihyperalgesic activity against thermal hyperalgesia in saline treated mouse diabetic neuropathy model assessed as licking latency time after 60 mins by hot plate test (reference value: 18.4 +/- 1.6 sec)
[7] = organism: Mus musculus; assay: Antihyperalgesic activity against streptozotocin-induced thermal hyperalgesia in mouse diabetic neuropathy model assessed as licking latency time after 15 mins by hot plate test (reference value: 9.4 +/- 1.3 sec)
[8] = organism: Mus musculus; assay: Antihyperalgesic activity against streptozotocin-induced thermal hyperalgesia in mouse diabetic neuropathy model assessed as licking latency time after 45 mins by hot plate test (reference value: 9.3 +/- 1.2 sec)
[9] = organism: Mus musculus; assay: Antihyperalgesic activity against streptozotocin-induced thermal hyperalgesia in mouse diabetic neuropathy model assessed as licking latency time after 30 mins by hot plate test (reference value: 10.1 +/- 0.8 sec)
[10] = organism: Mus musculus; assay: Antihyperalgesic activity against streptozotocin-induced thermal hyperalgesia in mouse diabetic neuropathy model assessed as licking latency time after 60 mins by hot plate test (reference value: 10.4 +/- 1.2 sec)
[11] = system: Mus musculus; assay: Antiamnesic activity in mouse assessed as reversal of scopolamine-induced amnesia at 10 mg/kg, ip after 20 mins by passive-avoidance test; assay type: functional, organism-based; parameters: dose 10 mg/kg
In short: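 Mice; compounds dissolved in saline, given ip 20 min before the training session of the passive-avoidance test. Scopolamine injected immediately after punishment. Doses tested up to 10 mg/kg; activity read as reversal of scopolamine-induced amnesia at retention. Each value is the mean of 8-18 mice, compared against scopolamine-treated mice.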

[12] = system: Rattus norvegicus; assay: Antihyperalgesic activity in rat assessed as reversal of oxaliplatin-induced mechanical hyperalgesia at 50 to 100 mg.kg, iv by paw pressure test; assay type: functional

## NC(=O)CN1CCCC1=O [PIRACETAM]
[1]
  minimal effective dose: 30 mg/kg

## O=C1C[C@@H]2CN(C(=O)c3ccccc3)CC[C@@H]2N1 (relative stereo)
[1]
  minimal effective dose: 3 mg/kg

## O=C1C[C@H]2CN(C(=O)c3ccccc3)CC[C@@H]2N1 (relative stereo)
[1]
  minimal effective dose: 3 mg/kg

## CC(=O)NC1CCN(S(=O)(=O)c2ccc(F)cc2)CC1 [SAPUNIFIRAM]
[1]
  minimal effective dose: 0.01 mg/kg
[2]
  Activity: inactive
[3]
  Time: 15.7 s
[4]
  Time: 16.5 s
[5]
  Time: 16.3 s
[6]
  Time: 15.6 s
[7]
  Time: 15.6 s
[8]
  Time: 10.4 s
[9]
  Time: 12.4 s
[10]
  Time: 11.2 s

## CC(C)S(=O)(=O)N1CC[C@@H]2NC(=O)C[C@@H]2C1
[11]
  Activity: inactive

## O=C1CC2CN(S(=O)(=O)c3ccc(F)cc3)CCC2N1 (racemic; form 2)
[2]
  Activity: Active

## O=C1C[C@@H]2CN(S(=O)(=O)c3ccc(F)cc3)CC[C@@H]2N1 (stereo in doubt; (+)-4)
[12]
  Activity: 75%

## O=C1C[C@H]2CN(S(=O)(=O)c3ccc(F)cc3)CC[C@@H]2N1 (stereo in doubt; (-)-7)
[1]
  minimal effective dose: 1 mg/kg

## O=C1O[C@H]([C@@H](O)CO)C(O)=C1O [ASCORBIC ACID]
[12]
  Activity: 50%

## O=C1CC2CN(S(=O)(=O)c3ccc(F)cc3)CCC2N1 (racemic; form 1)
[2]
  Activity: Active

## CC(C)S(=O)(=O)N1CC[C@@H]2NC(=O)C[C@H]2C1 (relative stereo)
[1]
  minimal effective dose: 10 mg/kg

## O=C1C[C@H]2CN(S(=O)(=O)c3ccc(F)cc3)CC[C@@H]2N1 (relative stereo)
[1]
  MED: 1 mg/kg

## CC(=O)NC1CCN(C(=O)c2ccccc2)CC1
[1]
  minimal effective dose: 10 mg/kg

## CC(=O)NC1CCN(S(=O)(=O)C(C)C)CC1
[1]
  minimal effective dose: 1 mg/kg

## O=C1C[C@@H]2CN(S(=O)(=O)c3ccc(F)cc3)CC[C@@H]2N1 (stereo in doubt; (-)-4)
[1]
  minimal effective dose: 0.1 mg/kg

## O=C1C[C@@H]2CN(S(=O)(=O)c3ccc(F)cc3)CC[C@@H]2N1 (relative stereo)
[1]
  MED: 0.1 mg/kg

## O=C(O)CCCCC1CCSS1 (stereo not drawn) [LIPOIC ACID, ALPHA]
[12]
  Activity: 50%
